Source: PubChem BioAssay (several laboratories)
The list is not random: actives were taken first. Their share in the collection is about 4.6%.
FAS TE block – blocks the thioesterase domain of human fatty acid synthase; recombinant FAS-TE, OMFH fluorogenic substrate, fluorescence endpoint; inhibition, % at 15 µM; hit rate 0.67% among 360,000; AID 602261;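 active = compounds whose normalised, plate-corrected inhibition of enzyme fluorescence in the single-dose primary screen is 50% or more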;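 note: 0% = DMSO with enzyme and 100% = substrate without enzyme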
ALR inh – inhibitors of human sulfhydryl oxidase ALR | inhibition, % (test concentration not listed) | purified ALR, DTT oxidation, H2O2 HRP-luminol luminescence | hit rate 3.8% among 290,000 | P55789 | AID 485317;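 active = mean replicate inhibition above about 79%, with every replicate also reaching it, limit read from the data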
UCH37 DUB inh – blocks the human deubiquitinase UCH37. purified proteasome/UCH37, Ub-AMC cleavage fluorescence. inhibition, % (no concentration beside the values). hit rate 0.33% among 330,000;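 active = mean inhibition over replicate wells above about 20%, limit read from the data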;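 note: 0% = compound-free wells with enzyme and 100% = wells lacking proteasome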
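Test system – human UCH37 enzyme supplied as purified proteasome complex · Incubation – 30 min preincubation with enzyme, 25 min cleavage at room temperature · Detection – AMC fluorescence from Ub-AMC cleavage, excitation 355 nm, emission 460 nm · Benchmarks – no-proteasome wells (full inhibition) and compound-free wells (no inhibition)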
HDAC3 inh – blocks human histone deacetylase 3; O15379; recombinant HDAC3, fluorogenic peptide/trypsin coupled, fluorescence; inhibition, % at 8.3 µM; hit rate 0.15% among 320,000; AID 2718; in the data active = inhibition above about 26%, passing the limit was not always enough
M18AAP inhibitor – PfM18AAP enzyme inhibition. hit rate 1.2% among 290,000. recombinant PfM18AAP, H-Glu-NHMec fluorogenic cleavage. inhibition, % at 7.35 µM;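 active = inhibition above the campaign mean inhibition over all tested compounds plus 3 SD, cut at about 28% in these data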;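 note: 0% = plate median of test compound wells and 100% = 2 mM ZnCl2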
Rtt109 Vps75 – C. albicans Rtt109 histone acetyltransferase inhibition; Q5AAJ8; hit rate 0.16% among 330,000; purified Rtt109/Vps75, ThioGlo CoA-SH fluorescence, 4 h; inhibition, % at 34.9 µM; AID 540336;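 active = inhibition of at least 50% in every replicate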
* hit, by the source's call.

Results for O=C(CC1SC(=NS(=O)(=O)c2ccc(F)cc2)N(c2ccccc2)C1=O)Nc1ccccc1 (stereo unspecified) ?
UCH37 DUB inh: 2.4

How did O=C1CC(c2ccc3c(c2)OCO3)CN1 (stereo unspecified) do in these assays?
FAS TE block: -7.8; ALR inh: -9.0; UCH37 DUB inh: 27.1*; HDAC3 inh: -4.3; M18AAP inhibitor: 5.9; Rtt109 Vps75: -7.6

Results for CC(=NNc1nc(C(=O)O)cs1)c1ccccc1 ?
UCH37 DUB inh: 7.3

What do the screens show for `CCOC(=O)/C(=C\c1cccc(O)c1)c1nc2sc(C)c(C)c2c(=O)[nH]1`?
FAS TE block: -3.3; ALR inh: 97.5*; UCH37 DUB inh: 1.6; HDAC3 inh: 2.5; M18AAP inhibitor: 29.2*; Rtt109 Vps75: 17.3

How did COc1ccc(C=NNC(=O)C(O)(c2ccccc2)c2ccccc2)cc1OC do in these assays?
UCH37 DUB inh: 5.6

How did Cc1ccc(NC2CCCN(C(=O)c3cc(C(C)C)nn3C)C2)cc1C (stereo unspecified) do in these assays?
FAS TE block: -1.6

Results for CC1(C)CC(=O)C2=C(C1)Nc1ccccc1NC2c1cccc(F)c1 (stereo unspecified) ?
FAS TE block: -3.3; ALR inh: 99.1*; UCH37 DUB inh: 12.3; HDAC3 inh: 4.2; M18AAP inhibitor: 11.3; Rtt109 Vps75: 6.0

How did COc1ccc(OC)c(C2C3=C(N=c4sc(=Cc5cccc(O)c5)c(=O)n42)c2ccccc2CC3)c1 (stereo unspecified) do in these assays?
UCH37 DUB inh: 1.6

Results for CC(=O)CSc1ncnc2sc3c(c12)CCC3 ?
FAS TE block: -0.2; ALR inh: 93.6*; UCH37 DUB inh: -0.9; HDAC3 inh: -2.6; M18AAP inhibitor: 2.6; Rtt109 Vps75: 4.0

What do the screens show for `COc1ccc2c(c1)c(C(=O)NN=Cc1cccc(Br)c1)c(C)n2C`?
UCH37 DUB inh: 3.8

How did COc1ccc(NC(=O)CSc2nccn2C)cc1S(N)(=O)=O do in these assays?
FAS TE block: -3.6; ALR inh: 98.7*; UCH37 DUB inh: 0.1; HDAC3 inh: -1.0; M18AAP inhibitor: 4.0; Rtt109 Vps75: 14.7

How did C=CC[C@@H](CC(=O)N[C@H](CO)Cc1ccccc1)C(=O)N[C@@H](COC(=O)[C@H](CC=C)CC(=O)OC(C)(C)C)Cc1ccccc1 do in these assays?
FAS TE block: 2.4; ALR inh: -1.2; UCH37 DUB inh: 1.5; HDAC3 inh: 19.4; Rtt109 Vps75: 0.2

Results for Cc1ccc(-c2nc(CS(=O)CC(=O)N3CCN(c4ccccc4)CC3)c(C)o2)cc1 (stereo unspecified) ?
FAS TE block: 0.7; ALR inh: 98.0*; UCH37 DUB inh: 3.0; HDAC3 inh: 13.3; M18AAP inhibitor: -0.1; Rtt109 Vps75: -1.6

How did CCCCCCC/C=N/Nc1nnc(Cc2ccccc2)c(=O)[nH]1 do in these assays?
FAS TE block: -1.6; ALR inh: -8.7; HDAC3 inh: -4.2; M18AAP inhibitor: 28.1*; Rtt109 Vps75: -3.0

How did Cc1ccc(-c2c[nH]c(=S)n2-c2ccccc2F)cc1 do in these assays?
FAS TE block: -5.6; ALR inh: 97.9*; UCH37 DUB inh: 2.3; HDAC3 inh: 7.1; M18AAP inhibitor: -1.3; Rtt109 Vps75: 1.2

Results for CCCC(=O)NC(c1ccc(N(C)C)cc1)c1ccc2cccnc2c1O (stereo unspecified) ?
FAS TE block: 8.8; ALR inh: 90.4*; HDAC3 inh: 2.2; M18AAP inhibitor: 9.5; Rtt109 Vps75: -1.5

Results for COCc1cc(C=NNC(=O)Cc2ccc(Cl)cc2)ccc1OC ?
UCH37 DUB inh: 2.3

Results for Cc1cccc(N2C(=O)c3cccc4c(N5CCCCC5)c([N+](=O)[O-])cc(c34)C2=O)c1C ?
FAS TE block: 21.1; ALR inh: -1.1; HDAC3 inh: 9.7; M18AAP inhibitor: 4.6; Rtt109 Vps75: -0.7

What do the screens show for `O=C(NN=Cc1ccc(OCc2cnc(Cl)s2)cc1)c1ccncc1`?
UCH37 DUB inh: -2.2

Results for CC1=NN(C(N)=S)C(=O)C1N=Nc1c(Br)cc(Br)cc1Br (stereo unspecified) ?
FAS TE block: 3.5; ALR inh: 97.6*; HDAC3 inh: 14.6; M18AAP inhibitor: 0.1; Rtt109 Vps75: 14.4

Results for C/C(C=NNc1ncc(C)c(=O)[nH]1)=C\c1ccccc1 ?
UCH37 DUB inh: 4.9

How did NC(=O)CCn1c(C(=O)c2ccc(Cl)cc2)c2ccccc2[n+]1[O-] do in these assays?
FAS TE block: -16.6; ALR inh: -3.9; UCH37 DUB inh: 28.3*; HDAC3 inh: 3.6; M18AAP inhibitor: 2.1; Rtt109 Vps75: -0.6

Results for NC(=NOCc1ccccc1)c1nonc1N ?
UCH37 DUB inh: 5.9

What do the screens show for `COc1ccc(NC2CCCN(C(=O)c3oc(C)cc3C)C2)cc1OC` (stereo unspecified)?
FAS TE block: -1.0; ALR inh: 99.5*; UCH37 DUB inh: 2.8; HDAC3 inh: 2.6; M18AAP inhibitor: 13.2; Rtt109 Vps75: 2.9

What do the screens show for `Cc1ccc(O)c(N=Nc2ccc(S(=O)(=O)N3CCOCC3)cc2)c1`?
FAS TE block: 26.8; ALR inh: -1.8; UCH37 DUB inh: 3.4; HDAC3 inh: 3.6; M18AAP inhibitor: -5.6; Rtt109 Vps75: 1.0

How did NNc1nc2c(-c3ccc(F)cc3)nnn2c2ccccc12 do in these assays?
FAS TE block: -4.1; ALR inh: 21.2; UCH37 DUB inh: -75.8; HDAC3 inh: -5.4; M18AAP inhibitor: 29.9*; Rtt109 Vps75: -9.9

How did CCOc1ccc(-c2c(C(=O)NN=Cc3ccc(O)cc3)nnn2-c2nonc2N)cc1 do in these assays?
UCH37 DUB inh: 1.3

What do the screens show for `COc1ccc(C=NNC(=O)c2cccnc2)cc1COc1ccc([N+](=O)[O-])cc1`?
UCH37 DUB inh: 2.3

What do the screens show for `CCOC(=O)c1nc2sc(C)c(C)c2c(=O)[nH]1`?
FAS TE block: -7.9; ALR inh: -8.4; UCH37 DUB inh: inactive; HDAC3 inh: -37.7; M18AAP inhibitor: 1.0; Rtt109 Vps75: -17.4

What do the screens show for `COc1cccc(/C=N/NC(=O)c2ccc3nc[nH]c3c2)c1`?
FAS TE block: -2.6; ALR inh: 92.6*; HDAC3 inh: 4.7; M18AAP inhibitor: 10.4; Rtt109 Vps75: -3.5

What do the screens show for `CCn1c2ccccc2c2cc(NC(C)=O)ccc21`?
FAS TE block: -3.6; ALR inh: 0.8; UCH37 DUB inh: 1.0; HDAC3 inh: 0.4; M18AAP inhibitor: 0.0; Rtt109 Vps75: 1.0

Results for COc1cc(C(=O)O/N=C2\C=CC(=O)C(C)=C2)cc(OC)c1OC ?
FAS TE block: 26.6; ALR inh: 97.7*; HDAC3 inh: 62.4*; M18AAP inhibitor: -3.1; Rtt109 Vps75: -5.0
